Compound activity: PubChem BioAssay, several laboratories
Rin1 Abl inh: inhibitors of Rin1-Abl protein binding, primary screen, biochemical, TR-FRET | inhibition, % at 7.35 µM | Tyrosine-protein kinase ABL1 (Homo sapiens) + Ras and Rab interactor 1 (Homo sapiens), … | hit rate 0.4% among 360,000 | AID 588664, 2011; in the data active = inhibition above about 5%, passing the limit was not always enough
HNF4A DNA FP: change in binding of human HNF4A to DNA, primary screen, biochemical, fluorescence polarization, FITC-DNA | Hepatocyte nuclear factor 4-alpha (Homo sapiens), P41235 | 1 h | activity change, % at 10 µM | hit rate 0.3% among 360,000 | AID 1224865, 2016; in the data active = activity change above about 30%, passing the limit was not always enough
Target sequence (P41235 whole entry, looked up): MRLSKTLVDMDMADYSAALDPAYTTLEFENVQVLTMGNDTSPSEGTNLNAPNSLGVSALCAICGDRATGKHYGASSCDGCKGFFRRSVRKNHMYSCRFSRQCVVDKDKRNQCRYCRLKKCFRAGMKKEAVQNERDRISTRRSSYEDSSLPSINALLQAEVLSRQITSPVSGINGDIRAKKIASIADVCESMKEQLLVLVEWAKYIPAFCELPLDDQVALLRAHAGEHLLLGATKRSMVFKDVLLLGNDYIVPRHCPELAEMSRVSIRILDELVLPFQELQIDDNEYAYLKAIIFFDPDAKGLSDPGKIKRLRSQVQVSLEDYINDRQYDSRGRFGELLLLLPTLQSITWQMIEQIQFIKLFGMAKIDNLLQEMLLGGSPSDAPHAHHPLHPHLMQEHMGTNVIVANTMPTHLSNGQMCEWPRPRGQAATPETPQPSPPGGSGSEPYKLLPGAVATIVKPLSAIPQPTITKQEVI
Neddyl block: inhibitors of cullin neddylation, primary screen, biochemical, TR-FRET, uHTS, NAE and Ubc12; NEDD8-conjugating enzyme Ubc12 (Homo sapiens) + NEDD8-activating enzyme E1 regulatory …; inhibition, % at 25 µM; hit rate 0.58% among 360,000; AID 651699, 2012; in the data active = inhibition above about 36%
TPT1 inh: Candida albicans TPT1 enzyme inhibitors, primary screen, biochemical, fluorescence polarization | tRNA 2'-phosphotransferase TPT1 (Candida albicans SC5314) | recombinant caTPT1, FP RNA substrate dephosphorylation | inhibition, % at 5 µM | hit rate 0.81% among 300,000;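 active = inhibition above the mean of all tested compounds plus 3 SD, set per screening campaign, cut at about 24% in these data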;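 note: plate controls were DMSO alone for no effect and ferristatin control at 100 nM for full effect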
CSN deneddyl inh: inhibitors of CSN-mediated cullin deneddylation, primary screen, biochemical, fluorescence polarization, uHTS; inhibition, % at 12.5 µM; Purified CSN, SCF-Nedd8-OG deneddylation; hit rate 0.38% among 360,000;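 active = pattern-corrected inhibition above about 35%, with an unprinted fluorescence ratio check between 0.5 and 1.5, limit read from the data, passing the limit was not always enough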;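 note: 0% = enzyme with substrate and 100% = substrate without enzyme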
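Test system: purified human Csn5 enzyme expressed in HEK293T cells. Amount: 0.24 nM enzyme. Reagent: SCFSkp2-Nedd8OG substrate at 10 nM final. Schedule: 90 min incubation of compound, enzyme and substrate at room temperature. Detection: fluorescence polarization. Read-out: % inhibition of substrate cleavage by Csn5.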
Rpn11 inh: Rpn11 (PSMD14) deubiquitinase inhibitors, primary screen, biochemical, fluorescence polarization, uHTS. inhibition, % at 20 µM. AID 588493, 2011. human 26S proteasome, Ub4-pepOG fluorescence polarization; 20S core pre-blocked with epoxomicin. 26S proteasome non-ATPase regulatory subunit 14 (Homo sapiens), O00487. hit rate 0.59% among 360,000;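 active = inhibition at 20 µM, scaled to each plate's controls, above about 33%, limit read from the data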
Target sequence (O00487 whole entry, looked up): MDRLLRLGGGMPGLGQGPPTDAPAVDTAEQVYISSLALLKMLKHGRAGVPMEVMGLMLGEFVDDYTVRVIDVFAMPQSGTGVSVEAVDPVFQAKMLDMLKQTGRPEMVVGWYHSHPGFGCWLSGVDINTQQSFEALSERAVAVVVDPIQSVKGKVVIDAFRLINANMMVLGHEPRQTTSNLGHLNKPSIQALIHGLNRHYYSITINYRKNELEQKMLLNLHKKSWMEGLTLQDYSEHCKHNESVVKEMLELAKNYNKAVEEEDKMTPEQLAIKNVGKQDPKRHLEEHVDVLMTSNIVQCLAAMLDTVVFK
Rpn11 inh conf: Rpn11 (PSMD14) deubiquitinase inhibitors, confirmation, biochemical, fluorescence polarization, single concentration | shares compounds with Rpn11 inh | purified human 26S proteasome, Ub4-pepOG fluorescence polarization; proteasome pretreated with epoxomicin | inhibition, % at 20 µM | hit rate 29% among 1,900 | AID 602318, 2012
MMP-2 inh: MMP-2 enzyme inhibition, confirmation, counter-screen for RPN11 inhibitor project, biochemical, fluorescence, single concentration | inhibition, % at 20 µM | hit rate 4% among 1,900 | recombinant MMP-2, FRET peptide cleavage fluorescence | shares compounds with Rpn11 inh;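 note: human MMP-2 activated beforehand with APMA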
Thrombin inh: bovine thrombin protease inhibition, confirmation, counter-screen for Rpn11 inhibitor project, biochemical, fluorescence polarization, single concentration; shares compounds with Rpn11 inh; inhibition, % at 20 µM; bovine thrombin cleavage of Ub4-pepOG; hit rate 13% among 1,900;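 active = mean inhibition at least 40% at 20 µM, or signal 3 deviations below plate average, so some actives read negative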;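 note: plate controls were thrombin with DMSO for no effect and buffer wells lacking thrombin for full effect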
* hit, by the source's call; . = no result shown. This is a sample that favours compounds with a hit; in the whole collection about 2.4% have one here. Cut-off read from the data, not from the text of the source, unless noted: active = inhibition above about 40%; inactive = the rest.

SMILES | Rin1 Abl inh | HNF4A DNA FP | Neddyl block | TPT1 inh | CSN deneddyl inh | Rpn11 inh | Rpn11 inh conf | MMP-2 inh | Thrombin inh
COc1ccc(N2C(=O)c3ccccc3NC23CCCC3)cc1 | 2.8 | -3.0 | . | -2.2 | -1.0 | 36.7* | -5.1 | -35.5 | -0.4
COc1cc2c(c(O)c1OC)C1Cc3ccc(OC)c(OC)c3CN1CC2 (configuration not stated) | 2.2 | 0.1 | -6.1 | . | 3.9 | 2.6 | . | . | .
COc1ccc2oc(C(=O)OCC(=O)/C(C#N)=C(\C)N)c(C)c2c1 | -1.1 | 0.5 | -50.0 | 1.1 | -4.7 | -3.1 | . | . | .
C[C@H](CO)N1C[C@H](C)[C@@H](CN(C)Cc2ccc3c(c2)OCCN3C)OCc2cnnn2CCCC1=O | -2.2 | 6.5 | 1.1 | . | -3.2 | -1.9 | . | . | .
N#C/C(=C\C1=C(N2CCOCC2)C(=C\c2ccc(Cl)cc2)/CC1)C(=O)Nc1ccccc1F | -1.7 | 27.7 | -3.3 | 16.1 | 16.6 | 57.7* | 56.4* | 2.9 | -34.2
Cc1cc(SCC(=O)NN)c2cc(Br)ccc2n1 | -6.2 | 2.8 | -276.6 | 1.1 | 8.5 | 43.2* | 2.7 | -28.4 | -5.0
COc1cccc(OC)c1C(=O)OCC(=O)NCCNC(=O)COC(=O)c1c(OC)cccc1OC | 0.3 | -1.4 | 4.5 | . | -5.3 | 0.6 | . | . | .
O=c1cc(-c2cccc(F)c2)oc2ccccc12 | -2.0 | -4.7 | -3.6 | . | 2.7 | 41.2* | -19.3 | 5.1 | -13.9
Cc1sc2nc(CN3CCCCC3)nc(Cl)c2c1C | -1.2 | 1.3 | -18.6 | -1.0 | -5.6 | -6.3 | . | . | .
Cc1nn(C)cc1-c1cc(C(=O)O)c2ccccc2n1 | 0.8 | 0.9 | . | -1.9 | -2.3 | -3.8 | . | . | .
CC(C(=O)O)N1C(=O)CSc2ncccc21 (configuration not stated) | 2.4 | 0.3 | 2.6 | -3.2 | -2.0 | -4.1 | . | . | .
O=C(C[C@H]1C[C@H](C(=O)N2CCCCC2)[C@@]2(CCc3ccccc3)c3[nH]c4cc(-c5ccco5)ccc4c3CCN2C1=O)NCc1cccc(C(F)(F)F)c1 | 1.4 | 20.4 | . | . | 17.9 | 61.3* | 11.3 | 5.2 | -29.6
CN=c1scc(C)n1/N=C/c1cc(Br)c(O)c(OC)c1 | -5.8 | 4.0 | 16.7 | 0.8 | -1.7 | -5.6 | . | . | .
C[C@@H]1CN([C@@H](C)CO)S(=O)(=O)c2ccc(Br)cc2O[C@H]1CN(C)C(=O)Cc1cccnc1 | 1.1 | -2.0 | 5.8 | . | 4.3 | 3.8 | . | . | .
COc1cc2oc3ccccc3c2cc1N(CC(=O)N(C)C)S(=O)(=O)c1ccccc1 | -1.5 | -3.0 | 2.6 | -1.2 | 5.8 | 115.5* | -1.3 | 20.5 | -14.2
COc1cc(/C=N/OCC(=O)Nc2cc(C)cc(C)c2)ccc1OCc1ccc(Cl)cc1 | -1.0 | 7.2 | 25.5 | 4.0 | -1.8 | 42.1* | 28.9 | -29.2 | -1.1
OCC[C@H]1C[C@@H](O)[C@H](O)[C@]2(CCCCO2)O1 | -0.5 | -2.3 | 3.4 | -0.9 | -2.8 | -2.1 | . | . | .
NS(=O)(=O)c1ccc(NC(=O)Nc2ccccc2)cc1 | -3.7 | -2.9 | 12.3 | -3.7 | 0.9 | 41.4* | -14.2 | -11.4 | -30.9
COc1cc(C(=O)OC(C)C(=O)NC(=O)NC2CCCCC2)ccc1OC(F)F (configuration not stated) | 1.6 | 2.4 | 5.3 | . | -2.8 | 5.5 | . | . | .
Cc1cc(N2CCCC2)c(F)cc1/C=C\[N+](=O)[O-] | 3.1 | -1.1 | -2.4 | . | 31.2 | 64.1* | 60.2* | -53.2 | 21.6
CCc1ccc(NC(=O)C2CCN(S(=O)(=O)c3ccc4c(c3)NC(=O)C(C)S4)CC2)cc1 (configuration not stated) | 1.1 | 18.2 | -4.1 | 5.7 | 6.2 | 68.8* | 87.4* | 24.7 | 33.2
COc1ccc(/C=N/n2cncn2)cc1Cn1cc([N+](=O)[O-])cn1 | 2.3 | 0.5 | -5.9 | -1.1 | -2.5 | -1.1 | . | . | .
CN(CC(=O)Nc1nccs1)S(=O)(=O)c1ccc(F)cc1 | 3.5 | -1.6 | -9.6 | -0.7 | -0.2 | 48.7* | 0.4 | -38.3 | -4.9
Cc1ccc(CNc2oc(-c3ccco3)nc2S(=O)(=O)c2ccccc2)cc1 | -0.1 | 3.4 | 21.3 | 1.4 | 4.6 | 79.7* | 7.1 | 20.3 | 0.4
O=C(NC1CCCC1)C(c1ccccn1)N(Cc1ccccc1F)C(=O)c1csnn1 (configuration not stated) | 3.9 | 3.6 | -1.5 | -0.4 | -5.6 | 56.5* | -21.9 | -21.0 | -26.6
SMILES | Rin1 Abl inh | HNF4A DNA FP | Neddyl block | TPT1 inh | CSN deneddyl inh | Rpn11 inh | Rpn11 inh conf | MMP-2 inh | Thrombin inh
CCOC(=O)c1sc2nccc(OC)c2c1N=CNOC | -1.6 | -3.0 | 19.5 | -2.7 | -11.9 | 2.0 | . | . | .
O=C(Nc1ccncc1)c1ccc(S(=O)(=O)Nc2ccccc2)cc1 | 0.8 | 1.2 | -1.6 | 0.9 | -4.5 | -0.1 | . | . | .
O=C(O)CC/C(=N\NC(=O)CNC(=O)c1ccc(F)cc1)c1ccccc1 | -2.7 | 4.0 | -4.2 | 2.0 | 0.0 | -1.8 | . | . | .
NS(=O)(=O)c1ccc(NS(=O)(=O)c2ccc(NC(=O)c3ccc(-c4ccccc4)cc3)cc2)cc1 | -5.5 | -25.5 | 3.1 | 7.8 | 29.3 | 119.3* | 109.3* | 32.4 | 100.6*
CC1=C(C(=O)N(C)C)C(c2ccc(N3CCOCC3)cc2)NC(=O)N1 (configuration not stated) | -1.7 | -5.3 | -3.0 | 8.7 | 0.0 | 2.5 | . | . | .
CCCCCCCCCCCC1N=C(N)NC(CCCO)=C1C(=O)OC (configuration not stated) | 6.3 | 13.4 | -2.5 | . | 15.9 | 85.9* | 49.3* | -27.8 | -34.7
N=C1/C(=C/c2cccn2Cc2ccc(F)cc2)C(=O)N=C2SC=CN12 | 0.4 | 4.4 | -1.6 | 3.3 | 10.0 | 7.1 | . | . | .
C#CCOCCOCCOCCNc1nc(N2CCN(C(=O)[C@H]([C@@H](C)CC)n3cc([C@@H](N)Cc4ccc(O)cc4)nn3)CC2)nc(N2CCN(C(=O)[C@H](Cc3cc4ccccc4[nH]3)n3cc([C@@H](N)CC(C)C)nn3)CC2)n1 | -1.8 | 19.8 | -11.0 | -0.3 | 20.0 | 63.7* | 9.4 | 38.2 | -8.9
CCn1ccnc1CN(C)Cc1nc(CCC(C)C)no1 | 3.6 | 0.3 | -0.2 | 1.1 | -5.1 | -0.8 | . | . | .
COc1ccc(C(=O)OCC(O)COC(=O)c2ccc(OC)cc2)cc1 | 0.0 | 0.5 | -3.0 | -3.4 | 3.1 | -1.0 | . | . | .
O=C(Cc1cccs1)N(Cc1cccs1)C1(C(=O)NC2CCCC2)CCCCC1 | -6.5 | 0.3 | -0.7 | -1.7 | -3.5 | 135.8* | 2.1 | -5.8 | 5.5
COc1ccc(CCn2c(=N)c(C(=O)NC3CCCC3)cc3c(=O)n4ccccc4nc32)cc1 | -6.3 | 2.5 | -4.7 | 1.6 | -3.9 | -1.5 | . | . | .
